# This is a sample that favours compounds with a hit; in the whole collection about 0.61% have one here.
# E-selectin induc: induces E-selectin expression in human endothelial cells; P16581; HUVEC E-selectin immunofluorescence imaging; normalized: neutral wells 0, TNF-alpha wells 100; activation, % at 7.58 µM; 260,000 tested, 0.37% active; AID 686992;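 active means mean E-selectin-positive cell signal at least 10% of the positive control, reached in at least 60% of replicates, without over 20% cell loss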
# Target sequence (P16581 whole entry, looked up): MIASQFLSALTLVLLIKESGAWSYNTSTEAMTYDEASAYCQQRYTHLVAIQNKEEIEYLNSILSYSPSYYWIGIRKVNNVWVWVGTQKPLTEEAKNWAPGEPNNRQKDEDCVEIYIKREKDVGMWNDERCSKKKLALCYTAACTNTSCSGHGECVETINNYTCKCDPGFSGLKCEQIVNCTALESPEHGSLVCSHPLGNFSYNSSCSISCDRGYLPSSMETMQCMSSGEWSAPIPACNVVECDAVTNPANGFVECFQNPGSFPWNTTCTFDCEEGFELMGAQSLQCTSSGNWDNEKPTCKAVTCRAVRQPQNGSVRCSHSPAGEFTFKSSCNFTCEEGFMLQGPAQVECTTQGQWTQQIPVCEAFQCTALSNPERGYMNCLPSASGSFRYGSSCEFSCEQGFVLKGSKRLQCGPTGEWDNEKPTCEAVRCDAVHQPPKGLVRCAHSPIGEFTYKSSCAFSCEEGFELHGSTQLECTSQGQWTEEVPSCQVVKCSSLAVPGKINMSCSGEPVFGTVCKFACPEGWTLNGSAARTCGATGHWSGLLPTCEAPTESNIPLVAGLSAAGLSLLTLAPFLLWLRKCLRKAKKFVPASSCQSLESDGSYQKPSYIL
#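 Read-out: % PE-positive cells | Test system: HUVEC | Doses: One compound dose added by pin transfer | Buffer or medium: EGM-2 over gelatin coat | Signal: Immunofluorescence imaging | Benchmarks: TNF-alpha, DMSO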
# Xi reactivation: reactivates the inactive X chromosome in mouse fibroblasts; XiGFP mouse fibroblasts, % GFP-positive cells imaging, 3 d; cells co-treated with 5-aza-dC sensitizer; scaled so ellipticine positive control = 100%; activation, % at 7.58 µM; 360,000 tested, 0.055% active;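 active means mean normalized replicate activation at least 10% and every replicate at or above 10%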;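 further: 0% = median of on-plate neutral control wells and 100% = ellipticine 6 µM median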
#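 System: SV40-immortalized XiGFP fibroblast cells, line 68-5-11 / Incubation: 3-day compound exposure, then 15 min fixation at room temperature / Compound: single concentration per compound, delivered by pin transfer / Buffer or medium: DMEM plus 5-aza-dC sensitizer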
# F508del corr: correctors of CFTR F508del function in bronchial epithelial cells; CFBE cells, YFP halide quenching; stimulated with forskolin plus potentiator P3; % fluorescence drop versus neutral controls; activity (quench increase), % at 7.58 µM; 350,000 tested, 0.36% active;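 active means mean added fluorescence quench of at least 8% versus neutral control, with both replicates also reaching 8%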;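 further: cells transiently co-express mutant CFTR-F508del with the halide-sensitive YFP; corrector assay measuring rescue of mutant channel to the surface after 24 h compound exposure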
# Starred values were filed as active, the others as inactive; ? = inconclusive; · = not tested or not shown.
SMILES,E-selectin induc,Xi reactivation,F508del corr
CC=Cc1ccc2n(c1=O)C[C@H]1[C@H](CO)[C@@H](C(=O)N3CCC(Cc4ccccc4)CC3)N(CC)[C@@H]21 (mixture of isomers),0,0,-1
CCC(=O)Oc1cccc(C(=O)Nc2cccc(NC(=O)c3ccco3)c2)c1,38*,0,1
O=C(NCC[C@H]1CC[C@@H](NC(=O)C2CCCC2)[C@@H](CO)O1)c1ccc(F)cc1,0,0,2
CC1CN(S(=O)(=O)c2cccc(C(=O)Nc3cc(Cl)ccc3N3CCOCC3)c2)CC(C)O1 (centres undefined),-2,-1,20*
Cc1ccc(-c2nn(-c3cc(N4CCNCC4)ccc3[N+](=O)[O-])c(=O)c3ccccc23)cc1,66*,0,-3
CC(C)(C)[S@](=O)N1Cc2cc(C(=O)N[C@@H]3CCN(Cc4ccccc4)C3)nc(-c3cccc(-c4cccnc4)c3)c2[C@@H]1CCO,0,0,1
C[C@@H]1CCCCO[C@@H](CN(C)C(=O)Nc2ccc(F)cc2)[C@H](C)CN([C@@H](C)CO)C(=O)c2cc(NC(=O)NC3CCCCC3)ccc2O1,1,-1,-2
CCN(C[C@H]1N[C@H](CO)[C@H]1c1ccc(-c2cccc(F)c2)cc1)C(=O)COC,0,0,-2
O=C(N/N=C/c1ccccc1O)c1ccc2c(c1)OCO2,0,0,5
CC(=O)Nc1ccc2c(c1)C(=O)N(C)[C@H]1CC[C@@H](CC(=O)NCc3ccccc3Cl)O[C@@H]1CO2,0,0,-1
N#C[C@@H]1[C@H](c2ccc(C#CC3CC3)cc2)[C@@H](CO)N1S(=O)(=O)c1ccccc1,0,0,0
COCCNC(=O)C1CCCN(C(=O)c2sccc2C)CC1 (centres undefined),-1,0,-1
COCCNC(=O)NC12CC3CC(CC(C3)C1)C2,·,0,-4
CCOc1ccc(C(=O)COC(=O)Cc2n[nH]c(=O)c3ccccc23)cc1,1,0,13*
O=c1ccc2[n+]([O-])c3ccc(O)cc3oc-2c1,193*,1,23*
O=C(N[C@@H]1C=C[C@H](CC(=O)N2CCCCC2)O[C@@H]1CO)c1cccc(F)c1,1,0,0
CN(C[C@@H]1N[C@H](CO)[C@H]1c1ccccc1)C(=O)c1ccccn1,0,0,8.6*
O=C(C[C@@H]1C[C@@H]2c3cc(NC(=O)CC4CC4)ccc3O[C@@H]2[C@@H](CO)O1)NCc1ccccc1,0,0,-3
COc1ccccc1C1CC(=O)Nc2cc(C)c(C)cc21 (centres undefined),·,0,?
Cc1cccc(NC(=O)NCc2ccc3c(c2)cc(C)n3C)c1,56*,0,0
C[C@H](CO)N1C[C@H](C)[C@@H](CN(C)C(=O)CCC(F)(F)F)OCCCC[C@H](C)Oc2ccc(N(C)C)cc2C1=O,0,-1,2
Cc1nc(N)sc1-c1csc(N(C)c2ccc(O)cc2)n1,·,·,1
COc1ccc(NC(=O)N2C[C@@H](O)COC[C@@H]3O[C@@H](CC(=O)NC4Cc5ccccc5C4)CC[C@H]32)cc1,0,0,4
CCN(CC)c1ccc(/C=C/c2cccc[n+]2C)c(OC)c1,·,0,1
COc1ccccc1NC(=S)N1CCCCCC1,65*,0,1
SMILES,E-selectin induc,Xi reactivation,F508del corr
CCOC(=O)c1sc(Nc2nc(C)cc(OC)n2)nc1C,0,0,-1
COc1ccc(S(=O)(=O)Nc2cc3c(cc2C(C)=O)OCO3)cc1,·,0,12*
CCc1nc(C)cn1S(=O)(=O)c1ccc2c(c1)OCCO2,3,-1,8.9*
O=C(C1CCC1)N1CCCCN2[C@H](C1)[C@H](c1ccc(-c3cccc(F)c3)cc1)[C@@H]2CO,·,·,-2
Cc1ccc(/C=N/NC(=O)c2n[nH]c3c2CCCC3)cc1,0,0,1
O=C(Nc1cccc(S(=O)(=O)NCc2ccco2)c1)c1cccc(Cl)c1,200*,0,2
COc1ccccc1NS(=O)(=O)c1cc(N=N/C(C(=O)Nc2ccc(Cl)cc2)=C(/C)O)ccc1C,0,-1,11*
CC(C)CN(CCNC(=O)CN1C(=O)CSc2ccc(S(=O)(=O)N3CCOCC3)cc21)CC(C)C,-3,1,2
O=C(/C=C/c1ccco1)NC(=S)Nc1nc(-c2ccc(Cl)cc2)cs1,0,0,·
O=C(C[C@H]1CC[C@@H]2[C@H](COC[C@H](O)CN2S(=O)(=O)c2ccc(F)cc2)O1)NCC1CCCCC1,0,0,5
CCOC1=C/C(=C/c2c(N)n3nc(CC(=O)N4CCCCC4)sc3nc2=O)C=CC1=O,·,0,0
COc1ccc(S(=O)(=O)Nc2ccc3c(c2)C(=O)N([C@H](C)CO)C[C@H](C)[C@@H](CN(C)C(=O)Nc2cccc4ccccc24)O3)cc1,64*,0,2
CCN(C(=O)COC(=O)/C=C/c1c(C)nn(-c2ccccc2)c1C)c1c(N)n(Cc2ccccc2)c(=O)[nH]c1=O,1,0,10*
C[C@@H]1CN([C@@H](C)CO)C(=O)c2cc(NC(=O)C3CCCCC3)ccc2O[C@@H](C)CCCCO[C@H]1CN(C)C(=O)C1CCCCC1,0,0,0
CO[C@@H]1CN(C)C(=O)c2cc(NC(=O)C3CCCCC3)ccc2OC[C@@H](C)N(C)C[C@@H]1C,0,0,-1
COc1ccc(-c2ccc3c(c2)[C@@H]2[C@@H](CCN2S(=O)(=O)c2ccc(OC)cc2)[C@@H](CO)N3)cc1,-1,0,-2
CN(CC(=O)Nc1ccc(Cl)c(Cl)c1)CC(=O)Nc1ccc2c(c1)OCO2,23,120*,-2
C[C@H]1CN([C@@H](C)CO)C(=O)c2cc(NS(C)(=O)=O)ccc2O[C@@H]1CN(C)C(=O)Nc1ccccc1,-15,0,-2
C[C@@H]1CN([C@H](C)CO)C(=O)c2cccc(NS(=O)(=O)c3cn(C)cn3)c2O[C@@H]1CN(C)C(=O)Nc1ccc(F)cc1,21,0,-3
C[C@H](CO)N1C[C@H](C)[C@H](CN(C)Cc2ccccc2)Oc2c(NC(=O)C3CC3)cccc2C1=O,-20,0,-3
Cc1ccc2c(c1)S/C(=C\c1cccc[n+]1C)N2CCO,0,0,1
C[C@H](CO)N1C[C@H](C)[C@H](CN(C)S(=O)(=O)c2ccccc2)Oc2c(NC(=O)C3CCOCC3)cccc2C1=O,31*,0,2
C[C@H](CO)N1C[C@H](C)[C@@H](CN(C)C(=O)c2ccncc2)Oc2ncc(-c3ccc(C(=O)N(C)C)cc3)cc2C1=O,0,-1,2
C[C@H](CO)N1C[C@H](C)[C@H](CN(C)C)Oc2ccc(NC(=O)Nc3ccccc3)cc2C1=O,-5,1,0
COc1ccc(CCC(=O)Nc2ncc(C)s2)cc1OC,0,0,2
C[C@H](CO)N1C[C@H](C)[C@@H](CN(C)Cc2ccccc2)Oc2cc(/C=C/c3ccccc3)ccc2S1(=O)=O,0,5,1

# Screening results deposited in PubChem by Broad Institute.
